Shown are actives, neighbours in structure and some others; about 3.1% of the full set was active somewhere.
OX1R antag-1 – OX1R (human) antagonism. 330,000 compounds, 1.8% hits. OX1R-expressing cells, FRET antagonist read-out. AID 485270. inhibition, % at 6.6 µM; in the data active means inhibition mostly above about 38%, no sharp cut-off; inactive means mostly below about 40%
GPR7 antagonist – antagonists of human GPR7 (neuropeptides B/W receptor 1); 290,000 compounds, 1.1% hits; GPR7-expressing cells, fluorescence antagonist assay; inhibition, % at 4.4 µM; in the data active means inhibition above about 16%, passing the limit was not always enough;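 further: cells stimulated with the agonist NPW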
Target sequence (P48145 whole entry, looked up): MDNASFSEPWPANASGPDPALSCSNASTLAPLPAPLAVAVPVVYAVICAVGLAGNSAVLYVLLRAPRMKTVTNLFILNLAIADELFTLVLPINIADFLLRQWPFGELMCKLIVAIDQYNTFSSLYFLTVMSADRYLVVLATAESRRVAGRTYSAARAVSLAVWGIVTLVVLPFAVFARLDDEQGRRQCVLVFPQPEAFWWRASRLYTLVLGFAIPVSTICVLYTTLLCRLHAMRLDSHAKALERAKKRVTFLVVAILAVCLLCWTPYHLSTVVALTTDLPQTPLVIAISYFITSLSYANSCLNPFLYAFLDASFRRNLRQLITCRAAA
OX1R antag-2 – human HCRTR1 antagonism; O43613; 330,000 compounds, 0.43% hits; inhibition, % at 5 µM; AID 434989; CHO/OX1R cells, Fluo-8 calcium fluorescence, orexin A;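 active means inhibition above its plate's threshold, mean inhibition of all tested compounds on the plate plus 3 SD, cut at about 37% in these data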
CHO parental Ca – counter-screen for OX1R antagonists: effect in parental CHO cells; parental CHO-K1, ATP-induced calcium, Fluo-8 fluorescence; inhibition, % at 5.6 µM; 330,000 compounds, 0.63% hits; AID 463079;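 active means inhibition above that plate's mean sample inhibition plus 3 SD, cut at about 26% in these data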
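Assay system: untransfected parental CHO cell line. Also added: ATP agonist challenge. Dosing: one dose, 5.6 µM nominal. Measured by: Fluo-8 fluorescence. Read-out: % inhibition. Benchmarks: ATP wells versus no-ATP DMSO wells. Repeats: no replicates.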
GalR3 antag – human GalR3 antagonism; O60755; inhibition, % at 3 µM; AID 651719; 360,000 compounds, 0.44% hits; HEK293 GalR3-CNG cAMP membrane potential fluorescence; galR3 body fused to GalR1 C-terminus;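 active means inhibition above the screen-wide average plus 3 SD, cut at about 13% in these data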;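 further: forskolin and galanin both at EC90 stimulate the cells; cAMP rise reported by CNG channel membrane potential dye signal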
OX1R HTRF conf – confirmation of human orexin 1 receptor antagonists, HTRF format; 1,800 compounds, 49% hits; inhibition, % at 6.6 µM; AID 492964; shares compounds with OX1R antag-1; OX1R-expressing cells, HTRF antagonist assay; in the data active means inhibition above about 55%;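 further: CHO cells expressing OX1R stimulated with orexin A at about EC80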
CHO-K1 HTRF – counter-screen: parental CHO-K1 HTRF response | shares compounds with OX1R antag-1 | parental CHO-K1 cells, HTRF counterscreen | inhibition, % at 6.6 µM | 1,800 compounds, 48% hits | AID 493232; in the data active means inhibition above about 17%
Numbers stand for hits; i = inactive; nt = not tested or not shown.

SMILES | OX1R antag-1 | GPR7 antagonist | OX1R antag-2 | CHO parental Ca | GalR3 antag | OX1R HTRF conf | CHO-K1 HTRF
O=C(Cn1ncc2c([nH]c3ccccc32)c1=O)Nc1ccc(CN2CCCCC2)cc1 | i | i | i | i | nt | nt | nt
C[C@H](O)[C@@H]1C(=O)N2CCc3c([nH]c4cccc(-c5ccccc5)c34)[C@@H]2C[C@@H]1N(C)C(=O)C1CCCCC1 | nt | nt | nt | nt | i | nt | nt
CCOCCCNC(=O)CN1C(=O)/C(=C/c2ccccc2)Sc2ccccc21 | 81 | i | i | i | i | 87 | i
COc1ccc(NC2=C(NC(C)=O)C(=O)c3ccccc3C2=O)cc1 | 97 | i | i | i | i | 78 | 96
CCOc1ccc(N2CC(C(=O)NCCCc3ccccc3)CC2=O)cc1 (stereo unspecified) | i | nt | i | i | i | nt | nt
COc1cccc(NC(=O)Nc2ccc3c(c2)N(C)C(=O)CS3)c1 | 82 | i | i | i | i | i | i
CCc1c(C)nc(SCC(=O)NNC(=O)c2ccco2)[nH]c1=O | i | i | i | i | i | nt | nt
Cc1ccc(/C=C2/Sc3ccccc3N(CC(=O)NCCCOC(C)C)C2=O)cc1 | 84 | i | i | i | i | 70 | i
O=[N+]([O-])c1cccc(/C=C/c2nc3ccc([N+](=O)[O-])cc3[nH]2)c1 | 102 | i | i | i | i | i | i
Nc1cccc(C(=O)OCC(=O)Nc2cccc3c2C(=O)c2ccccc2C3=O)c1 | i | i | i | i | i | nt | nt
C=CCSc1nnc2c(n1)OC(c1cccnc1)Nc1ccccc1-2 (stereo unspecified) | 78 | i | i | i | i | i | i
CCN(Cc1ccccc1)C(=O)COC(=O)c1cnc(C)cn1 | i | i | i | i | i | nt | nt
Cc1ccc(NS(=O)(=O)c2ccc(C)c(NC(=O)c3ccc(S(=O)(=O)N4CCCCCC4)cc3)c2)c(C)c1 | nt | nt | nt | nt | i | nt | nt
CCN(C(=O)COC(=O)/C=C/c1cnc2ccccc2n1)C1CCS(=O)(=O)C1 (stereo unspecified) | 82 | i | i | i | i | i | 46
CC(=O)NN1C(=O)c2ccc3c4c(ccc(c24)C1=O)C(=O)N(NC(C)=O)C3=O | 83 | i | i | i | i | 69 | 174
Cc1ccccc1N(CC(=O)NCC1CCCO1)C(=O)CNS(=O)(=O)c1ccc(F)cc1 (stereo unspecified) | i | i | i | i | i | nt | nt
CCOC(=O)C(=O)N=Nc1c(O)[nH]c2ccccc12 | 91 | i | i | i | i | i | 53
CN(CC(=O)Nc1ccccc1Cl)C(=O)c1cc(C2CC2)nn1-c1ccccc1 | i | nt | i | i | i | nt | nt
Cn1c2ccccc2c2cc(/C=N/NC(=O)c3ccc(N)cc3)ccc21 | 88 | i | i | i | i | 88 | i
CCOC(=O)C1CCCN(C(=O)Cn2nc(C)c3c(C)n(-c4ccccc4)nc3c2=O)C1 (stereo unspecified) | i | i | i | i | i | nt | nt
N#Cc1ccc(OCC(=O)Nc2ccncc2)cc1 | i | i | i | i | i | nt | nt
Cn1c(N=NC(=O)c2ccccc2)c(O)c2ccccc21 | 137 | i | i | i | i | 98 | 52
O=C(N/N=C/c1c(Cl)[nH]c2ccccc12)c1ccc2c(c1)OCCO2 | 79 | i | i | i | i | 86 | i
Oc1ccc(NC(=S)N=Nc2c(O)[nH]c3ccccc23)cc1 | 92 | i | i | i | i | 80 | i
Cc1cc(-c2ccc(S(=O)(=O)N3CCCCC3)s2)on1 | i | i | i | i | i | nt | nt
SMILES | OX1R antag-1 | GPR7 antagonist | OX1R antag-2 | CHO parental Ca | GalR3 antag | OX1R HTRF conf | CHO-K1 HTRF
COC(=O)c1cc2c(c3c4cc(F)ccc4n(C(=O)c4ccccc4)c13)C(=O)N(C1CCCCC1)C2 | nt | nt | nt | nt | i | nt | nt
CCN1/C(=C/c2ccc3ccccc3[n+]2CCCS(=O)(=O)[O-])C=Cc2cc(C)ccc21 | nt | i | nt | nt | i | nt | nt
CCC(=O)NC1=C(Nc2ccc(N)cc2)C(=O)c2ccccc2C1=O | 82 | i | i | i | i | 71 | 121
O=C(N=Nc1c(O)[nH]c2ccccc12)c1cccs1 | 108 | i | i | i | i | 101 | 18
CCOC(=O)C1CCCN(C(=O)c2ccc3c(c2)OCO3)C1 (stereo unspecified) | i | i | i | i | i | nt | nt
NS(=O)(=O)c1ccc(CNC(=O)c2cc(-c3ccccn3)nc3ccc(Cl)cc23)cc1 | 84 | i | i | i | i | 59 | i
O=[n+]1c2c(n([O-])c3cc(F)c(F)cc31)CCCC2 | 129 | i | i | i | i | i | 77

Compound activity as filed in PubChem BioAssay.
